For orientation: IC50 means the concentration that gives 50% inhibition. Low readings indicate inhibition by little substance, high ones a need for much substance.

Experimental findings from ChEMBL document CHEMBL4190234, “Design, synthesis and anticancer activity of new monastrol analogues bearing 1,3,4-oxadiazole moiety” (Eur J Med Chem, 2017) are described below.

SMILES strings stand for the structures.

Assay [1] relates to HL-60(TB). As to the kind of experiment: Growth inhibition of human HL-60(TB) cells incubated for 24 hrs by MTT assay. Particulars: HL-60, 24 h. Format: functional, cell-based. Summed up: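 Cells at 1.2-1.8×10^4 cells/ml in DMEM with 10% FBS, 10 µg/ml insulin and 1% penicillin/streptomycin, plated overnight at 37°C. Serial 10-fold dilutions added to 0.01–100 µM final, medium as negative control, 24 h. MTT (5 mg/ml) added for 4 h, formazan dissolved in acid-isopropanol, A490 read. Eight separate experiments; percent viable cells used to derive IC50.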

For assay [2], the system named is MOLT-4. Put plainly: Growth inhibition of human MOLT4 cells incubated for 24 hrs by MTT assay. Particulars: MOLT-4, 24 h. Format: functional, cell-based. A general note: Formazan colour is commonly taken as a measure of viable cells.
Assay [3] concerns MOLT-4. As to the kind of experiment: Potency index, ratio of monastrol IC50 to compound IC50 for human MOLT4 cells. It is filed as functional.
Assay [4] relates to MOLT-4. As to the kind of experiment: Cell cycle arrest in human MOLT4 cells assessed as accumulation of apoptotic cells in pre-G phase at 0.16 uM after 24 hrs by propidium iodide staining based flow cytometry (reference value: 0.88%). It is filed as functional. The essentials: (§1)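 MOLT-4 cells (1×10^6) exposed 24 h to 0.160 or 0.430 μM test agent, DMSO (0.002%) control; trypsinized, washed in ice-cold PBS, fixed in ice-cold 70% ethanol ≥2 h at 4°C, washed, stained with propidium iodide DNA kit; cell cycle distribution (pre-G, G0/G1, S, G2/M) by flow cytometry.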

In assay [5] the test system is MOLT-4. As to the kind of experiment: Cell cycle arrest in human MOLT4 cells assessed as accumulation at G0/G1 phase at 0.16 uM after 24 hrs by propidium iodide staining based flow cytometry (reference value: 74.22%). Format: functional. The essentials:
as §1
In general terms: Flow cytometry measures light scatter and fluorescence of single cells or particles in a stream.

For assay [6], the system named is MOLT-4. As to the kind of experiment: Cell cycle arrest in human MOLT4 cells assessed as accumulation at G2/M phase at 0.16 uM after 24 hrs by propidium iodide staining based flow cytometry (reference value: 4.35%). It is filed as functional. The essentials: as §1
For assay [7], the system named is MOLT-4. As to the kind of experiment: Cell cycle arrest in human MOLT4 cells assessed as accumulation at S phase at 0.16 uM after 24 hrs by propidium iodide staining based flow cytometry (reference value: 20.55%). It is filed as functional. Summed up:
as §1

The test system of assay [8] is MOLT-4. Put plainly: Induction of apoptosis in human MOLT4 cells assessed as live cells at 0.16 uM after 24 hrs by Annexin V-FITC/propidium iodide staining based flow cytometry (reference value: 99.12%). It is filed as functional.
Assay [9] concerns MOLT-4. As to the kind of experiment: Induction of apoptosis in human MOLT4 cells assessed as early apoptotic cells at 0.16 uM after 24 hrs by Annexin V-FITC/propidium iodide staining based flow cytometry (reference value: 0.53%). It is filed as functional.
Assay [10] relates to MOLT-4. As to the kind of experiment: Induction of apoptosis in human MOLT4 cells assessed as late apoptotic cells at 0.16 uM after 24 hrs by Annexin V-FITC/propidium iodide staining based flow cytometry (reference value: 0.24%). It is filed as functional.
For assay [11], the system named is MOLT-4. Put plainly: Induction of apoptosis in human MOLT4 cells assessed as necrotic cells at 0.16 uM after 24 hrs by Annexin V-FITC/propidium iodide staining based flow cytometry (reference value: 0.11%). It is filed as functional.
For assay [12], the system named is MOLT-4. Put plainly: Induction of apoptosis in human MOLT4 cells assessed as increase in apoptotic cells at 0.16 uM after 24 hrs by Annexin V-FITC/propidium iodide staining based flow cytometry relative to control. It is filed as functional.
Assay [13] relates to HL-60(TB). Put plainly: Potency index, ratio of monastrol IC50 to compound IC50 for human HL-60(TB) cells. It is filed as functional.
Assay [14] deals with HL-60(TB). As to the kind of experiment: Cell cycle arrest in human HL-60(TB) cells assessed as accumulation of apoptotic cells in pre-G phase at 0.112 uM after 24 hrs by propidium iodide staining based flow cytometry (reference value: 1.44%). It is filed as functional.
Assay [15] relates to HL-60(TB). As to the kind of experiment: Cell cycle arrest in human HL-60(TB) cells assessed as accumulation at G0/G1 phase at 0.112 uM after 24 hrs by propidium iodide staining based flow cytometry (reference value: 68.43%). It is filed as functional.
For assay [16], the system named is HL-60(TB). As to the kind of experiment: Cell cycle arrest in human HL-60(TB) cells assessed as accumulation at G2/M phase at 0.112 uM after 24 hrs by propidium iodide staining based flow cytometry (reference value: 7.29%). It is filed as functional.
For assay [17], the system named is HL-60(TB). Put plainly: Cell cycle arrest in human HL-60(TB) cells assessed as accumulation at S phase at 0.112 uM after 24 hrs by propidium iodide staining based flow cytometry (reference value: 22.84%). It is filed as functional.
The test system of assay [18] is HL-60(TB). Put plainly: Induction of apoptosis in human HL-60(TB) cells assessed as live cells at 0.112 uM after 24 hrs by Annexin V-FITC/propidium iodide staining based flow cytometry (reference value: 98.57%). Format: functional.
In assay [19] the test system is HL-60(TB). As to the kind of experiment: Induction of apoptosis in human HL-60(TB) cells assessed as early apoptotic cells at 0.112 uM after 24 hrs by Annexin V-FITC/propidium iodide staining based flow cytometry (reference value: 0.84%). It is filed as functional.
In assay [20] the test system is HL-60(TB). Put plainly: Induction of apoptosis in human HL-60(TB) cells assessed as late apoptotic cells at 0.112 uM after 24 hrs by Annexin V-FITC/propidium iodide staining based flow cytometry (reference value: 0.39%). It is filed as functional.
For assay [21], the system named is HL-60(TB). As to the kind of experiment: Induction of apoptosis in human HL-60(TB) cells assessed as necrotic cells at 0.112 uM after 24 hrs by Annexin V-FITC/propidium iodide staining based flow cytometry (reference value: 0.2%). Format: functional.
Assay [22] concerns HL-60(TB). Put plainly: Induction of apoptosis in human HL-60(TB) cells assessed as increase in apoptotic cells at 0.112 uM after 24 hrs by Annexin V-FITC/propidium iodide staining based flow cytometry relative to control. It is filed as functional.

As for `CCOC(=O)C1=C(C)NC(SCc2nnc(-c3ccc(Cl)cc3)o2)=NC1c1ccc(Cl)cc1Cl` (stereo not given), the IC50 is 153 nM in assay [1] and 80 nM in assay [2]. The “Ratio IC50” value in assay [3] amounted to 3. Also, the Activity in [4] amounted to 17.83%; in assay [5], 38.52%; in [6], 26.61%; in assay [7], 17.04%; in assay [8], 82.17%; in [9], 10.48%. The Activity in assay [10] is 5.89%; in assay [11], 1.46%. Moreover, in [12], the “fold change (FC)” value is 21.

Take `CCOC(=O)C1=C(C)NC(SCc2nnc(-c3ccc(Cl)cc3)o2)=NC1c1cccc(Cl)c1` (stereo not given): the IC50 is 56 nM in assay [1] and 1790 nM in assay [2]. In addition, the “Ratio IC50” value in assay [13] is recorded as 2.5. For the same compound, the Activity in assay [14] came to 24.72%; in assay [15], 32.88%; in assay [16], 14.81%; in assay [17], 27.59%; in assay [18], 75.28%; in assay [19] it was 17.09%. In addition, the figures for the Activity in assay [20] and in assay [21] were 6.67% and 1.36%, respectively. Moreover, the “fold change (FC)” value in [22] was found to be 19.3.

For the compound `CCOC(=O)C1=C(C)NC(SCc2nnc(-c3ccc(Cl)cc3)o2)=NC1c1ccc(Br)cc1` (stereo not given), the IC50 in assay [1] stood at 143 nM; in [2] it was 86 nM. In [3], the “Ratio IC50” value is 3.

Take `CCOC(=O)C1=C(C)NC(SCc2nnc(-c3ccc(Cl)cc3)o2)=NC1c1ccc(Cl)cc1` (stereo not given): the results for the IC50 in [1] and in assay [2] were 103 nM and 623 nM, respectively. The “Ratio IC50” value in assay [13] came out at 1.5.
